Calls of active or inactive are those of the source. No cut-off for these calls is given here.

In data set [1] the test system is Mus musculus. In words: Toxicity in db/db mouse assessed as effect on water consumption at 0.65 mg/kg, ip administered trice per week for 12 consecutive weeks measured every other day. It counts as organism-based. Conditions: in vivo. The method in brief:
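Male db/db mice (8 weeks old, specific pathogen-free, normal chow and filtered water ad libitum) were randomized and dosed i.p. three times weekly for 12 consecutive weeks; vehicle was 5% Tween-80 in 0.9% saline. Body weight and food and water consumption were recorded every other day.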

The subject of data set [2] is Mus musculus. In words: Anti-diabetic nephropathic activity in db/db mouse assessed as reduction in plasma uric acid levels at 0.65 mg/kg, ip administered trice per week for 12 consecutive weeks measured at 11 weeks post dose. It counts as functional, organism-based. The method in brief:
(§1)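 Male db/db mice, 8 weeks old, randomized; ip vehicle (5% Tween-80 in 0.9% saline) or drug three times weekly for 12 weeks, n = 6 per group. After 11 weeks, 24 h urine collected for volume, albumin and creatinine, with UACR calculated; blood then sampled for plasma BUN and uric acid. Mean ± SD, one-way ANOVA with Tukey test.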

For data set [3], the system named is Mus musculus. As to the kind of experiment: Anti-diabetic nephropathic activity in db/db mouse assessed as reduction in urinary albumin at 0.65 mg/kg, ip administered trice per week for 12 consecutive weeks measured at 24 hrs post 11 week administration. It counts as functional, organism-based. A digest of the protocol:
as §1

For data set [4], the system named is Mus musculus. As to the kind of experiment: Renoprotective activity in db/db mouse assessed as reduction in fused podocytes at 0.65 mg/kg, ip administered trice per week for 12 consecutive weeks measured at 11 weeks post dose by TEM microscopic analysis. It counts as functional, organism-based. A digest of the protocol: (§2)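 Male db/db mice (8 weeks old) were dosed i.p. three times weekly for 12 weeks in 5% Tween-80/0.9% saline, n = 6. Kidney tissue was fixed in 3% glutaraldehyde, cut into 80 nm ultrathin sections and examined by TEM. GBM thickness was measured at 30 random locations from three sections per kidney and averaged per mouse.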

The test system of data set [5] is Mus musculus. As to the kind of experiment: Renoprotective activity in db/db mouse assessed as reduction in glomerular basement thickening at 0.65 mg/kg, ip administered trice per week for 12 consecutive weeks measured at 11 weeks post dose by TEM microscopic analysis. Type of data set: functional, organism-based. The method in brief:
as §2

The test system of data set [6] is Mus musculus. As to the kind of experiment: Cardioprotective activity in C57BL/6 db/db mouse assessed as reduction in apoptotic cardiomyocyte levels at 0.65 mg/kg, ip administered for 12 weeks by TUNNEL assay. It counts as functional, organism-based. A digest of the protocol: (§3)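 db/db mice, 8 weeks old, with C57BL/6 controls; ip vehicle or drug for 12 weeks, n = 6 per group. Heart sections (5 μm) from paraformaldehyde-fixed, paraffin-embedded tissue analysed by TUNEL; percentage of apoptotic cardiomyocytes from three sections per mouse; mean ± SD from two separate experiments.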

Data set [7] can be described thus: Drug level in Krebs buffer treated with 1-Hydroxyl-2-cyano-3-(4-(methyl-L-glutaminate-N5-yl)-benzyloxy)-12-oxo-oleana-2(3),9(11)-dien-28-oic Acid Methyl Ester assessed as bovine kidney GGT-mediated metabolite formation at 100 uM at pH 7.4 after 8 hrs by HPLC analysis. Conditions: cattle, pH 7.4, 8 h. It counts as ADME, Bos taurus. A digest of the protocol:
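Substrate at 100 μM in Krebs buffer, pH 7.4, 37 °C, with GGT (1 U/mL) and Gly-Gly acceptor (5 mM) for 8 h, in triplicate; acetonitrile (2 volumes) added, enzyme removed by centrifugation, products by HPLC.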

The nature of data set [8]: Drug level in Wistar rat plasma treated with 1-Hydroxyl-2-cyano-3-(4-(methyl-L-glutaminate-N5-yl)-benzyloxy)-12-oxo-oleana-2(3),9(11)-dien-28-oic Acid Methyl Ester assessed as GGT-mediated metabolite formation at 100 uM after 8 hrs by HPLC analysis. Type of data set: ADME. The method in brief: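 Plasma, and kidney and liver homogenates in PBS, from three Wistar rats; substrate added at 100 μM at 37 °C; metabolite measured by HPLC every 60 min for 8 h; mean ± SD of three experiments.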

Data set [9] concerns Mus musculus. In words: Renoprotective activity in db/db mouse assessed as reduction of fibrosis in glomeruli at 1 to 2 mg/kg, ip administered trice per week for 12 consecutive weeks measured at 11 weeks post dose by H/E-staining based microscopic analysis. It counts as functional, organism-based. The method in brief:
(§4)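 Male db/db mice, 8 weeks old, were randomized and dosed i.p. three times weekly for 12 weeks (vehicle: 5% Tween-80 in 0.9% saline; n = 6 per group). Kidneys were fixed in 4% PFA and paraffin-embedded. 5 μm sections were stained with HE, PAS or Masson's trichrome and examined at ×400.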

Data set [10] relates to Mus musculus. In words: Renoprotective activity in db/db mouse assessed as reduction in thickening of capillary walls in glomeruli at 1 to 2 mg/kg, ip administered trice per week for 12 consecutive weeks measured at 11 weeks post dose by H/E-staining based microscopic analysis. Type of data set: functional, organism-based. The method in brief: as §4
For data set [11], the target named is Kelch-like ECH-associated protein 1 (Homo sapiens) (UniProt Q14145). As to the kind of experiment: Inhibition of Keap1/Nrf2 (unknown origin) interaction transfected in HEK293 cells assessed as increase in cytosolic NQO1 levels after 48 hrs by Western blot analysis. Type of data set: cell-based. The method in brief: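 HEK293 cells grown in high-glucose DMEM with 10% FBS were treated in triplicate at 200 or 1000 nM for 48 h. Nuclear and cytosolic Nrf2, HO-1 and cytoplasmic NQO1 were measured by western blot with specific antibodies, with TBP and β-actin among the probed proteins. The nuclear/cytosolic Nrf2 ratio was derived from these blots. Three independent experiments, mean ± SD.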
A general note: Immunoblotting shows a protein as a band on a membrane.

Data set [12] has as its system Mus musculus. In words: Anti-diabetic nephropathic activity in db/db mouse assessed as reduction in plasma uric acid levels at 1 to 2 mg/kg, ip administered thrice per week for 12 consecutive weeks measured at 11 weeks post dose. It counts as functional, organism-based. The method in brief:
as §1

In data set [13] the test system is Mus musculus. In words: Antidiabetic nephropathic activity in db/db mouse assessed as reduction in 24 hrs urine volume at 1 to 2 mg/kg, ip administered thrice per week for 12 consecutive weeks measured at 11 weeks post dose. It counts as functional, organism-based. A digest of the protocol:
as §1

In data set [14] the test system is Mus musculus. As to the kind of experiment: Renoprotective activity in db/db mouse assessed as […] in number of intraglomerular mesangial cells at 1 to 2 mg/kg, ip administered trice per week for 12 consecutive weeks measured at 11 weeks post dose by H/E-staining based microscopic analysis. It counts as functional, organism-based. The method in brief:
as §4

The test system of data set [15] is Mus musculus. In words: Antidiabetic nephropathic activity in db/db mouse assessed as reduction in urinary albumin at 1 to 2 mg/kg, ip administered thrice per week for 12 consecutive weeks measured at 24 hrs post 11 week administration. Type of data set: functional, organism-based. The method in brief:
as §1

Data set [16] relates to Mus musculus. As to the kind of experiment: Renoprotective activity in db/db mouse assessed as reduction in loss of foot processes at 1 to 2 mg/kg, ip administered trice per week for 12 consecutive weeks measured at 11 weeks post dose by TEM microscopic analysis. It counts as functional, organism-based. A digest of the protocol: as §2
A short description of data set [17]: Drug level in Sprague-Dawley rat kidney at 30 mg/kg, ip measured at 90 mins by LC-MS/MS analysis. It counts as ADME, organism-based. To be noted: read-out: Drug uptake. The method in brief:
(§5)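 Rats given a single ip injection, 20 mg/kg (0.04 mmol) of CDDO-Me or 30 mg/kg (0.04 mmol) of the prodrug; heart, kidney and liver collected over time; parent compound and liberated CDDO-Me measured by LC-MS/MS.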

The test system of another data set is Kidney. As to the kind of experiment: In vivo drug metabolism in Sprague-Dawley rat assessed as CDDO-Me formation in kidney at 30 mg/kg, ip measured at 30 mins by LC-MS/MS analysis. Type of data set: ADME, organism-based. To be noted: 0.5 h. A digest of the protocol:
as §5

Another data set concerns the target hERG (KCNH2) (Homo sapiens, UniProt Q12809). As to the kind of experiment: Inhibition of human ERG expressed in CHO cells at 200 uM at -80 mV holding potential by patch clamp assay relative to control. It counts as cell-based. To be noted: CHO cells expressing human ERG.
Data set [18] concerns Mus musculus. In words: Cardioprotective activity in C57BL/6 db/db mouse assessed as reduction in apoptotic cardiomyocyte levels at 1 to 2 mg/kg, ip administered for 12 weeks by TUNNEL assay. It counts as functional, organism-based. A digest of the protocol:
as §3

hERG (KCNH2), sequence (Q12809 whole entry): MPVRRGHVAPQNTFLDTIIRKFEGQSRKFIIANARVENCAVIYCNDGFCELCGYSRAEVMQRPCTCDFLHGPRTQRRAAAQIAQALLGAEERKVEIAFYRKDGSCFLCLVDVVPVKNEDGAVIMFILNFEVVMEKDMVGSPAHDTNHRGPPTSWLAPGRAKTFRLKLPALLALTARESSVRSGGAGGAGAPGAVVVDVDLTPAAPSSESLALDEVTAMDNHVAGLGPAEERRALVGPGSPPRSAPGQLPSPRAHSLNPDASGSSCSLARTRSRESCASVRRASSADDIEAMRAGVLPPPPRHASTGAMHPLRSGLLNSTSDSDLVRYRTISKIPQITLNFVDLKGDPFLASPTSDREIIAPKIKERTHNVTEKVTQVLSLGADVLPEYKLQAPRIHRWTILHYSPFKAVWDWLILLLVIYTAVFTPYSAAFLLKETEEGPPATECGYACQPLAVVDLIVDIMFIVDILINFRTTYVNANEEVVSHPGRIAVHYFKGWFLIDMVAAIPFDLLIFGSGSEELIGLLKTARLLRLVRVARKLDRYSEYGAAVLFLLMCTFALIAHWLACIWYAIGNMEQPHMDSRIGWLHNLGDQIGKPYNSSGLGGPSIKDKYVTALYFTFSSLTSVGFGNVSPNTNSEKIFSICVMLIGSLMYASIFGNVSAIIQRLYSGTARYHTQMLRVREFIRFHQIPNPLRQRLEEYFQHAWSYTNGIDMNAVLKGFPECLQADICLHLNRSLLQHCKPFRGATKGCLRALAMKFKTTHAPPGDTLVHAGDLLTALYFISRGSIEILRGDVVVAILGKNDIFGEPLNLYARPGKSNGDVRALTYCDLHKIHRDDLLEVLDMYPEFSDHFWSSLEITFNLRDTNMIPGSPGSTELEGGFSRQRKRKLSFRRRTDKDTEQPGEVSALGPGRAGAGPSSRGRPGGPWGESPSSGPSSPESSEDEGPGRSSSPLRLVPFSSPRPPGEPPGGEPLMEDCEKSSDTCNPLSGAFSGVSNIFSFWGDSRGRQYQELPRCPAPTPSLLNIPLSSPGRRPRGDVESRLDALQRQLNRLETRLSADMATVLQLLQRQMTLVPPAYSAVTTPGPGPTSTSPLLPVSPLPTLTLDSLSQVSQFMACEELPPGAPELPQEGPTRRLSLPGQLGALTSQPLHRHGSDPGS
Kelch-like ECH-associated protein 1 (Homo sapiens), sequence (Q14145 whole entry): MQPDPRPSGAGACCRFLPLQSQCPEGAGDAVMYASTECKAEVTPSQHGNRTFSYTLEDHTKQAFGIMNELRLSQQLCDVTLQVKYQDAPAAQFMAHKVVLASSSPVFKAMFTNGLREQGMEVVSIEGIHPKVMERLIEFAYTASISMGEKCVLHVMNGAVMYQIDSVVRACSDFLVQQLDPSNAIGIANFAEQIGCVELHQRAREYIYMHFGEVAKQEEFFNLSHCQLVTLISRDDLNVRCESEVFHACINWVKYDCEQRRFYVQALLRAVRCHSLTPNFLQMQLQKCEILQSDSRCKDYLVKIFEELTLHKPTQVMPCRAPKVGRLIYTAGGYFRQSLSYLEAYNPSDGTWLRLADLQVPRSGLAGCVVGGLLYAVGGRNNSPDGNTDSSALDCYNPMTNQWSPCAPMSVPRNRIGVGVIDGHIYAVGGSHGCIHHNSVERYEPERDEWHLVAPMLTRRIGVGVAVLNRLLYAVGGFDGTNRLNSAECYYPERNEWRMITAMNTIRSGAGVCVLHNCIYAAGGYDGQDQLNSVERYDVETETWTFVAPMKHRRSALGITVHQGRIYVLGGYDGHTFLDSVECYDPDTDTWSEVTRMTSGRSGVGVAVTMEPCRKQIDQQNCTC

With `COC(=O)[C@]12CCC(C)(C)C[C@H]1[C@H]1C(=O)C=C3[C@@]4(C)C=C(C#N)C(=O)C(C)(C)[C@@H]4CC[C@@]3(C)[C@]1(C)CC2` [BARDOXOLONE METHYL], in the data set with Mus musculus [1], the Activity entry is “Non-Toxic”. Further, the result in the data set with Mus musculus [2], with Mus musculus [3], in the data set on Mus musculus [4] and with Mus musculus [5] was Active. In the data set on Mus musculus [6], the result was inactive. The Drug metabolism entry in data set [7] and in data set [8] was “Metabolite_Detected” in each case.

By inhibition is commonly meant the drop in the measured response relative to a control, in per cent. In the case of `COC(=O)[C@@H](N)CCC(=O)Nc1ccc(COC2=C(C#N)[C@H](O)[C@]3(C)C4=CC(=O)[C@@H]5[C@@H]6CC(C)(C)CC[C@]6(C(=O)OC)CC[C@@]5(C)[C@]4(C)CC[C@H]3C2(C)C)cc1`, the outcome with Mus musculus [9], with Mus musculus [10], with Mus musculus [12], with Mus musculus [13], in the data set with Mus musculus [14] and in the data set on Mus musculus [15] was Active. Further, the result in the data set on Mus musculus [16] and in the data set on Mus musculus [18] was Active. In addition, in [11], the inhibition entry is “Dose-dependent effect”. Besides, in data set [17], the concentration at 1.5 h was 800 ng/g. In addition, in the data set on Kidney, the Drug metabolism was 0.09 µg/g. The compound also showed an inhibition at 200 µM against hERG (KCNH2) of 36.1%.
